The results in this text go back to ChEMBL document CHEMBL1148956, “New sesquiterpenes from Pluchea arabica” (J Nat Prod, 2004).

For one data set, the system named is Pseudomonas aeruginosa. As to the kind of experiment: Antimicrobial activity against Pseudomonas aeruginosa ATCC 27853 up to 500 ug/ml by agar-dilution-streak method. In kind it is functional, organism-based. In outline: (§1)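 Screened with the agar-dilution-streak method. MIC was set by broth dilution following NCCLS. Compounds were dissolved in DMSO and diluted to graded concentrations in tryptone soy broth.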

The test system of another data set is Escherichia coli. As to the kind of experiment: Antimicrobial activity against Escherichia coli ATCC 9637 up to 500 ug/ml by agar-dilution-streak method. In kind it is functional, organism-based.
The test system of another data set is Staphylococcus aureus. As to the kind of experiment: Antimicrobial activity against Staphylococcus aureus ATCC 29213 by agar-dilution-streak method. In kind it is functional. Put shortly: as §1
The next data set has as its system Klebsiella pneumoniae. As to the kind of experiment: Antimicrobial activity against Klebsiella pneumoniae ATCC 10031 up to 500 ug/ml by agar-dilution-streak method. In kind it is functional, organism-based. Put shortly: as §1
A further data set has as its system Salmonella enterica. As to the kind of experiment: Antimicrobial activity against Salmonella choleraesuis ATCC 14028 up to 500 ug/ml by agar-dilution-streak method. In kind it is functional, organism-based. In outline:
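Salmonella choleraesuis ATCC 14028 was tested by the agar-dilution-streak method, alongside S. aureus ATCC 29213, P. aeruginosa ATCC 27853, C. albicans ATCC 10231 and K. pneumoniae ATCC 10031. Test compounds were dissolved in DMSO.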

Data set [1] concerns Radical scavenging activity. As to the kind of experiment: Antioxidant activity assessed as DPPH free radical scavenging activity relative to control. In kind it is functional. In general terms: The DPPH test is a chemical assay of radical scavenging.
Data set [2] is described as follows: Toxicity against brine shrimp larvae. Type of data set: organism-based. The note with it: artemia, in vivo.
Another data set relates to Candida albicans. As to the kind of experiment: Antimicrobial activity against Candida albicans ATCC 10231 up to 500 ug/ml by agar-dilution-streak method. In kind it is functional, organism-based. Put shortly: as §1

≈ marks a conversion by molar mass, not a printed value. Calls of active or inactive are those of the source.

The MIC is the smallest concentration in the dilution series that meets the test's criterion for growth inhibition. A low value points to inhibition by little substance. One may read the LC50 as the concentration that kills 50% of the test population. Higher therefore signals a less lethal substance. As for `C=C1C(CC2C[C@H](O)C=C2C)C(C)(C)C[C@H]1O` (stereo partly specified) [GODOTOL A], the result with Pseudomonas aeruginosa, in the data set with Escherichia coli, with Klebsiella pneumoniae, with Salmonella enterica and in the data set on Candida albicans was inactive. Also, the MIC with Staphylococcus aureus is 250 µg/mL (≈ 1060 µM). Moreover, the Activity in data set [1] is below 10%. The LC50 in data set [2] came to 290 µg/mL (≈ 1230 µM).

Turning to `C=C1C[C@@H](O)C=C(C)C2C1CC[C@@H](O)C2(C)C` (stereo partly specified) [GODOTOL B], the result with Pseudomonas aeruginosa, in the data set with Escherichia coli, in the data set on Klebsiella pneumoniae, with Salmonella enterica and with Candida albicans was inactive. The compound also yielded an MIC against Staphylococcus aureus of 500 µg/mL (≈ 2120 µM). Further, the Activity in data set [1] is below 10%. The same compound came in with an LC50 in data set [2] of 540 µg/mL (≈ 2280 µM).
